The target of data set [1] is T1, Ornithine decarboxylase (Homo sapiens) (UniProt P11926).
T1 sequence (whole entry): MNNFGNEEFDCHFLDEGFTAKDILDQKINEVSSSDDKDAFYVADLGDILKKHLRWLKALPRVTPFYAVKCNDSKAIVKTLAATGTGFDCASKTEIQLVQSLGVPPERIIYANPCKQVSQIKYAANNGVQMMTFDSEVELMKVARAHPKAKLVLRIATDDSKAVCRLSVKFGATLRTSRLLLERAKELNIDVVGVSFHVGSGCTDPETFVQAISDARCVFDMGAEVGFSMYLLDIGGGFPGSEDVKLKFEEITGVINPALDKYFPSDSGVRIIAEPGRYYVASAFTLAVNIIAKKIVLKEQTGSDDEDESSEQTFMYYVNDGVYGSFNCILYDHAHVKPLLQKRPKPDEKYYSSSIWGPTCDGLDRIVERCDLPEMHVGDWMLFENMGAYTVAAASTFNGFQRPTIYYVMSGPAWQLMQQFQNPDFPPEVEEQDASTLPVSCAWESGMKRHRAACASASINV
Put plainly: Inhibition of ODC in human DU145 cells at 100 uM after 6 hrs. It counts as cell-based.

In data set [2] the target is Diamine acetyltransferase 1 (Mus musculus) (UniProt P48026). Put plainly: Inhibition of recombinant mouse SSAT using spm as substrate at 500 uM relative to control. A digest of the protocol:
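Mouse recombinant SSAT acetylation with spermine fixed at 50 μM as substrate, analogue present at 500 μM. Activity expressed relative to reaction without analogue.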

Data set [3] has as its target T2, S-adenosylmethionine decarboxylase proenzyme (Homo sapiens) (UniProt P17707).
T2 sequence (whole entry): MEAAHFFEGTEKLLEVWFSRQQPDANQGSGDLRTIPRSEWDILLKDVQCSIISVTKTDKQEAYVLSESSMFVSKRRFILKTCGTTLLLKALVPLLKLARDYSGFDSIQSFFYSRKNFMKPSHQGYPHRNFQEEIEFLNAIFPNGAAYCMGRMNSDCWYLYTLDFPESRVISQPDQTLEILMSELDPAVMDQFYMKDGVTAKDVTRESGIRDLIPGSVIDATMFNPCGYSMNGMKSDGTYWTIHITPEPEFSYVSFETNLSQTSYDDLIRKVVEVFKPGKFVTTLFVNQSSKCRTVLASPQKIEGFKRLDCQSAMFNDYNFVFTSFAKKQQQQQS
The data set can be described thus: Inhibition of AdoMetDC in human DU145 cells at 100 uM after 6 hrs. It counts as cell-based.

Data set [4] concerns the target T3, Amine oxidase [copper-containing] 3 (Bos taurus) (UniProt Q9TTK6).
T3 sequence (whole entry): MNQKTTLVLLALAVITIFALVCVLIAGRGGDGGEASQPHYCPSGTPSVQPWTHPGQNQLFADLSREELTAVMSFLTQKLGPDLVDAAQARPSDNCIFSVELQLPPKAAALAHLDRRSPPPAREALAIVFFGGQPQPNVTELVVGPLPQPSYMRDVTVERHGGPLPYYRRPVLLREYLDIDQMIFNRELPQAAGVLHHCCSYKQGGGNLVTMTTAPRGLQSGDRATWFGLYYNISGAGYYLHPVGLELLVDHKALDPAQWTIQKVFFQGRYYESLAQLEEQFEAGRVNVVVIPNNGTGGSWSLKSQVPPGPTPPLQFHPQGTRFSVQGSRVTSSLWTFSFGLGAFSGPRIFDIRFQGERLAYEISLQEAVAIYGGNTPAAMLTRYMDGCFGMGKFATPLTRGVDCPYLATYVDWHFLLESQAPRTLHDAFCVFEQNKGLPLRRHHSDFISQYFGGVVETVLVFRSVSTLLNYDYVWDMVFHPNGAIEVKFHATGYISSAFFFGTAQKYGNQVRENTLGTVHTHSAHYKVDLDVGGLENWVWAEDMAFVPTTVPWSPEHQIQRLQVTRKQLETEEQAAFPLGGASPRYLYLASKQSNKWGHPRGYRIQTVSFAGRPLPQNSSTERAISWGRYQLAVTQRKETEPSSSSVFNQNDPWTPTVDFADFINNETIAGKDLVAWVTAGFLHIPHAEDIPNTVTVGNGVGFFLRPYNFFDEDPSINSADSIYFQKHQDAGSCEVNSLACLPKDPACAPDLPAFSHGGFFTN
The data set can be described thus: Inhibition of bovine plasma SSAO at 50 uM using spermine as substrate relative to control. Summed up: (§1)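 Competition with natural substrate at fixed 50 μM: spermine for purified bovine plasma SSAO and human recombinant SMOX, N1-acetylspermidine for human recombinant APAO. Analogue tested at 50 μM, with activity expressed relative to reaction without analogue.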

The target of data set [5] is Diamine acetyltransferase 1 (Homo sapiens) (UniProt P21673). The data set can be described thus: Induction of changes in SSAT activity in human DU145 cells at 100 uM after 3 days. Format: cell-based.
Data set [6] addresses T1, Ornithine decarboxylase (Homo sapiens). The data set can be described thus: Inhibition of ODC in human DU145 cells at 100 uM after 3 days. Format: cell-based.
For another data set, the system named is DU-145. The data set can be described thus: Reversal of alpha-difluoromethylornithine-induced growth arrest in human DU145 cells at 100 uM after 3 days. It counts as functional, cell-based. Summed up:
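DU145 cells cultured 3 days with 100 μM analogue, with or without 5 mM DFMO, all supplemented with 1 mM aminoguanidine. Growth assessed by electronic cell counting. Means ± SD, n = 3.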

In data set [7] the target is Diamine acetyltransferase 1 (Homo sapiens) (UniProt P21673). The data set can be described thus: Induction of changes in SSAT activity in human DU145 cells at 100 uM after 6 hrs. Format: cell-based.
The target of data set [8] is Ornithine decarboxylase antizyme 1 (Homo sapiens) (UniProt P54368). The data set can be described thus: Induction of OAZ1 in human DU145 cells assessed as reduction in intracellular ODC activity at 10 uM after 6 hrs relative to control. The arrangement: scale not given: the % may be the effect or the level left.
For data set [9], the target named is T2, S-adenosylmethionine decarboxylase proenzyme (Homo sapiens). The data set can be described thus: Inhibition of AdoMetDC in human DU145 cells at 100 uM after 3 days. Format: cell-based.
The target in data set [10] is Ornithine decarboxylase antizyme 1 (Homo sapiens) (UniProt P54368). The data set can be described thus: Induction of OAZ1 in human DU145 cells assessed as reduction in intracellular ODC activity at 100 uM after 6 hrs relative to control. The arrangement: scale not given: the % may be the effect or the level left.
The target of data set [11] is Spermine oxidase (Homo sapiens) (UniProt Q9NWM0). The data set can be described thus: Inhibition of recombinant human SMOX at 50 uM using spermine as substrate relative to control. A digest of the protocol: as §1
A further data set has as its system CC(CN)CNCCCCNCC(C)CN. Put plainly: (§2) Substrate activity at recombinant mouse SSAT assessed as Km at 2000 to 6000 uM. Format: ADME.
The test system of a further data set is CC(CCN)NCCCCNC(C)CCN. The description is as §2. It counts as ADME.
Data set [12] addresses Spermine oxidase (Homo sapiens) (UniProt Q9NWM0). Put plainly: Inhibition of recombinant human SMOX at 500 uM using spermine as substrate relative to control. Summed up: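 Human recombinant SMOX reaction with spermine fixed at 50 μM as substrate, analogue added at 500 μM. Activity expressed relative to reaction without analogue.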

Data on five compounds can be found in ChEMBL document CHEMBL4321859, “Unforeseen Possibilities To Investigate the Regulation of Polyamine Metabolism Revealed by Novel C-Methylated Spermine Derivatives” (J Med Chem, 2019).

The source made the active and inactive calls. The calls are words filed in the database; no cut-off is given here.

Diamine acetyltransferase 1 (Homo sapiens), sequence (P21673 whole entry): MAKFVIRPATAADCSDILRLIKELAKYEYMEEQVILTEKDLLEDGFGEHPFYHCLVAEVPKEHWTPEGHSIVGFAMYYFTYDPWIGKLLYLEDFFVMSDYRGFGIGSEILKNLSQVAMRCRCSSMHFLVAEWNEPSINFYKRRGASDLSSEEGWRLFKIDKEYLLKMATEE
Diamine acetyltransferase 1 (Mus musculus), sequence (chain, as listed by the source): as the sequence (P21673 whole entry) above, with V5K, A12S, E32D, L42Q, R119K, T169A counted along it
Ornithine decarboxylase antizyme 1 (Homo sapiens), sequence (P54368 whole entry): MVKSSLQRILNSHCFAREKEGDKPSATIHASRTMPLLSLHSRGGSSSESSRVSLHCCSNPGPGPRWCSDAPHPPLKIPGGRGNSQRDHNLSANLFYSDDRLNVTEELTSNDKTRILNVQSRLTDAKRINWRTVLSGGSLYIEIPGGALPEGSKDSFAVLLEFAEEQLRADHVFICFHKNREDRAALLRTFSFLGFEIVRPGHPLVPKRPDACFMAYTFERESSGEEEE
Diamine acetyltransferase 1 (Mus musculus) (UniProt P48026), sequence (P48026 whole entry): as the sequence (P21673 whole entry) above, with V5K, A12S, E32D, L42Q, R119K, T169A counted along it
Spermine oxidase (Homo sapiens), sequence (Q9NWM0 whole entry): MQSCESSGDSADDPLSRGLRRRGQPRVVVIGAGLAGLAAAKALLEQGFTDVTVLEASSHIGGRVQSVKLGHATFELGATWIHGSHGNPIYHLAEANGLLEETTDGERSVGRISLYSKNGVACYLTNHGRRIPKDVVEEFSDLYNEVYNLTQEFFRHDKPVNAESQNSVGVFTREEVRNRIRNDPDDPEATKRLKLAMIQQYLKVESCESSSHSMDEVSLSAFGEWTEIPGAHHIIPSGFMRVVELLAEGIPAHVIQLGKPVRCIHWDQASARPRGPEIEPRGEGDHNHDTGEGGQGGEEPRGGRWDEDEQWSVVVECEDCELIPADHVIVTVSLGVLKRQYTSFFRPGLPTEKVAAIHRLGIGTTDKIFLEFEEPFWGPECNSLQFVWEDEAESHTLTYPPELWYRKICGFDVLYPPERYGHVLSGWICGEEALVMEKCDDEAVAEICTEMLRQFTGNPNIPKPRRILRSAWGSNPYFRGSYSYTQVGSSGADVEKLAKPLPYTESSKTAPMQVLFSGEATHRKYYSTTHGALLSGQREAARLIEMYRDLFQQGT

The term inhibition denotes the relative decrease from the control value, in per cent. As for `CC(N)CCNCCCCNCCC(C)N` (centres undefined), the inhibition entry in [1], in [3], in data set [6] and in data set [9] was “Active” each time. The inhibition in data set [2] is 80%. Also, the inhibition result in [4] is “inactive”. In addition, the outcome (in data set [5]; in the data set on DU-145) was Active. In data set [7], the result was inactive. In [8], the Activity amounted to 80%.
As to `NCCCNCCCCNCCCN`, the inhibition result in [1] and in data set [6] was “Active” in each case. For the same compound, the Activity in data set [8] was found to be 80%.
Regarding `CC(CCN)NCCCCNC(C)CCN` (centres undefined), the inhibition result in data set [1], in [4] and in [6] was “inactive” throughout. Also, the inhibition turned out to be 75% in [2] and 70% in data set [11]. Also, the inhibition entry in data set [3] and in data set [9] was “Active” each time. Further, the result in data set [5] and in data set [7] was inactive. Further, in the data set on DU-145, the result was Active. The Activity in [10] is 55%; in [8], 5%.
As usually defined, the Km is the concentration of substrate that gives half-maximal velocity. A word on the Vmax: it is the top rate of the reaction or transport when substrate is in excess. Consider “Diamine acetyltransferase 1 (Mus musculus)”, for which, in the data set on CC(CN)CNCCCCNCC(C)CN, the Km was 52 µM and the Vmax came out at 0.895 µmol/min/mg. In the data set with CC(CCN)NCCCCNC(C)CCN, the Km turned out to be 60 µM and the Vmax was determined as 0.136 µmol/min/mg.
As to `CC(CN)CNCCCCNCC(C)CN` (centres undefined), the inhibition entry in [1], in [3], in data set [6] and in data set [9] was “Active” throughout. For the same compound, the results for the inhibition in data set [4] and in data set [12] were 80% and 70%, respectively. The result (in data set [5]; in the data set with DU-145) was Active. In addition, in data set [7], the outcome was inactive. The Activity in [8] stood at 80%.
